FID counter – displaces DNA intercalator in HCV helicase counter-screen. DNA fluorescent intercalator displacement, fluorescence. inhibition, % at 7.9 µM. 290,000 compounds, 0.17% hits; in the data active = inhibition above about 37%;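 also: 0% = vehicle and 100% = reference compound; higher means more ethidium bromide displaced from hairpin DNA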
SR-BI uptake up – SR-BI HDL lipid transfer activation. 320,000 compounds, 0.096% hits. CHO ldlA[mSR-BI] cells, DiI-HDL uptake fluorescence, 3 h; 100 = double the neutral-control signal. activation, % at 12.5 µM. AID 504775;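 active = mean replicate activation of at least 60% and every replicate at or above 60%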;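 also: 0% = median plate neutral-control signal and 100% = twice that signal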
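system = CHO ldlA[mSR-BI] cells, LDL receptor-null, SR-BI overexpressing | medium = Ham's F12 with 0.5% BSA, HEPES 25 mM, pH 7.4 | probe or stimulus = DiI-HDL 10 µg/mL | compound dosing = single-point compound dose | incubation = compound exposure 3 h, 37 °C | technique = DiI fluorescence, bottom read | read-out = cell-associated DiI fluorescence as measure of HDL uptake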
SR-BI HDL uptake – blocks mouse SR-BI lipid uptake from DiI-HDL; ldlA[mSR-BI] CHO cells, DiI-HDL uptake fluorescence, 3 h; inhibition, % at 12.5 µM; 320,000 compounds, 0.96% hits; AID 488896;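 active = mean replicate inhibition of at least 70% and a set share of replicates each scoring 70 or more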;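 also: 0% = median of neutral control wells and 100% = median of positive control wells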
Kir21 block – blocks the mouse Kir2.1 inward-rectifier potassium channel | 310,000 compounds, 0.85% hits | P35561 | B-score at 10 µM | AID 1672 | HEK293-Kir2.1, FluxOR thallium flux fluorescence; hits give low values;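 active = fluorescence ratio B-score at or below minus 3 SD of library scores, with starting-brightness B-score within 2 SD, cut at about -4.2 in these data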;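 also: channel flux triggered by added potassium and thallium sulfate stimulus; B-score of peak minus minimum fluorescence over baseline after thallium stimulus; more negative B-score means stronger Kir2.1 block with less thallium influx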
ANO1 block – blocks the mouse calcium-activated chloride channel TMEM16A | HEK293 TMEM16A/YFP iodide influx fluorescence, ionomycin | normalized B-score (activity score, 25-100; higher = stronger inhibition) at 10 µM | 310,000 compounds, 1.2% hits | AID 588511;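 active = ratio plate-corrected score three or more library SD toward inhibition, starting fluorescence score within five deviations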;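 also: score derived from kinetic fluorescence span divided by baseline fluorescence per well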
ANO1 activ – activators or potentiators of mouse TMEM16A chloride channel. Q8BHY3. HEK293 TMEM16A/YFP-H148Q/I152L, iodide quench fluorescence; hits give low values. B-score at 10 µM. 340,000 compounds, 0.3% hits. AID 623877;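 active = fluorescence-ratio B-score plate-corrected deviation score at least 3 library SD below zero, with starting fluorescence score within 5 deviations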;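 also: channel opened by trigger with iodide after compound preincubation; score built on the fluorescence ratio of max minus min over baseline; more negative score means more quench and so TMEM16A activation or potentiation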
* marks the source's active call; other numbers are inactive results; i = inactive; · = not tested or not shown. Most compounds without a hit are left out; they make up all but 3% or so of the library.

SMILES	FID counter	SR-BI uptake up	SR-BI HDL uptake	Kir21 block	ANO1 block	ANO1 activ
Cc1ccc(OC(C)C(=O)N2CCCc3ccccc32)cc1 (stereo unspecified)	-17	6	-6	-5.5*	i	i
CC(=O)c1cccc(NC(=O)C2C(c3ccccc3)C2(Cl)Cl)c1 (stereo unspecified)	-12	-20	20	-0.37	i	i
CCCOc1ccc(C(=O)NNC(=S)NC(C)=O)cc1	-5	-3	3	-0.13	i	i
COc1ccc(-c2nc(NC(=O)c3ccccc3)sc2-c2ccc([N+](=O)[O-])cc2)cc1	3	-79	79*	-1.3	i	i
COc1cccc(-c2c(C(=O)N/N=C/c3cccnc3)nnn2-c2nonc2N)c1	-23	-9	9	1.1	i	-37*
COc1ccc(C2(c3ccc(OC)cc3)NC(=O)N(CC(=O)N(C)C3CCC(C)CC3)C2=O)cc1 (stereo unspecified)	·	-10	10	·	·	i
COC(=O)c1ccc(CN2CCC(Oc3cccc(C(=O)N4CCOCC4)c3)CC2)cc1	2	·	-11	-0.62	i	i
Cc1ccc(CN2CCC(c3nc4ccc(Cl)cc4[nH]3)CC2)cc1	12	10	-10	-10*	i	i
CC/C(=C(\c1ccccc1)c1ccc(OCCN(C)C)cc1)c1ccccc1	·	7	-7	·	100*	i
O=[N+]([O-])c1cc(C(F)(F)F)ccc1NCCNC(=S)Nc1ccc(Cl)cc1	22	-2	2	0.77	100*	i
CCOC(=O)C[C@H]1c2ccccc2S(=O)(=O)N1Cc1cc(OC)c(OC)c(OC)c1	·	12	-12	0.02	i	i
COc1cccc(/C=N/NC(=O)c2c(C)nc3ccc(Cl)cn23)c1O	-12	-121	120*	-2.1	i	i
CN(CC(=O)Nc1ccc(Cl)c(C(F)(F)F)c1)C(=O)c1cnccn1	·	7	-7	·	·	i
COc1cc(NC(=O)CN2C(=O)C(C)N(c3ccc(C)cc3)C2=O)cc(OC)c1 (stereo unspecified)	·	-25	25	1.3	i	i
Cc1ccc(Nc2nc(-c3sc(N)nc3C)cs2)cc1	4	-47	47	-0.54	i	i
c1ccc(CNc2cnccn2)cc1	-2	33	-33	0.38	i	i
COc1ccc(-c2nnc(-c3cc(OC)c(OC)c(OC)c3)o2)cc1OC	-28	-76	76*	-1.3	i	i
CSc1ncnc2[nH]ccc12	·	15	-15	·	·	i
